{"source": "ChEMBL document CHEMBL5137129", "about": "“Anti-HIV Macrocyclic Daphnane Orthoesters with an Unusual Macrocyclic Ring from Edgeworthia chrysantha” (J Nat Prod, 2022)", "key": {"[1]": {"tested_on": "Human immunodeficiency virus 1", "assay": "Anti-HIV activity against Human immunodeficiency virus 1 […] infected in human MT4 cells assessed as inhibition of viral infection measured after 4 days by serial dilution based p24 ELISA analysis", "format": "functional, organism-based", "details": "Human immunodeficiency virus 1, MT4, 96 h", "in_short": "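HIV-1 NL4-3 at MOI 0.001 infected MT4 cells with compounds present at various concentrations (4-fold serial dilutions across the inhibitory phase). Fresh compound-containing medium was added 48 h post-infection. Replication was read by p24 ELISA at 4 days post-infection. Dose-response curves came from three independent experiments.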"}, "[2]": {"tested_on": "MT4", "assay": "Cytotoxicity against human MT4 cells assessed as inhibition of cell growth by measuring ATP by CellTiter-Glo luminescent cell viability assay", "format": "toxicity, cell-based", "in_short": "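MT4 cells were cultured in parallel with the anti-HIV-1 cultures (NL4-3, MOI 0.001, 4 days, medium with compound refreshed at 48 h). Viability was read as ATP of metabolically active cells by CellTiter-Glo luminescence. Dose-response curves came from three independent experiments.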"}}}
{"smiles": "C=C(C)[C@@]12OC34CCC/C=C\\CCCC[C@H](CCC)[C@@H]5[C@@H]6[C@]7(O[C@]5(C)OC7=O)[C@H](O)[C@@]5(CO)O[C@H]5[C@@H]([C@H]1O3)[C@]6(O4)[C@H](C)[C@H]2OC(C)=O", "values": [{"measurement": "EC50", "setting": "[1]", "result": "> 0.032", "unit": "µM"}, {"measurement": "IC50", "setting": "[2]", "result": "> 0.032", "unit": "µM"}]}
{"smiles": "C=C(C)[C@@]12OC34CCC/C=C\\CCCC[C@H](CCC)[C@@H]5[C@@H]6[C@]7(O[C@]5(C)OC7=O)[C@H](O)[C@@]5(CO)O[C@H]5[C@@H]([C@H]1O3)[C@]6(O4)[C@H](COC(=O)c1ccccc1)[C@H]2OC(C)=O", "values": [{"measurement": "EC50", "setting": "[1]", "result": "> 0.032", "unit": "µM"}, {"measurement": "IC50", "setting": "[2]", "result": "> 0.032", "unit": "µM"}]}
{"smiles": "C=C(C)[C@@]12OC34CCC/C=C\\CCCC[C@H](CCC)[C@H]5[C@H](C)C(=O)[C@@]6(O)[C@H](O)[C@@]7(CO)O[C@H]7[C@@H]([C@H]1O3)[C@](O4)([C@H](COC(=O)C(C)C)[C@H]2OC(C)=O)[C@H]56", "values": [{"measurement": "EC50", "setting": "[1]", "result": 0.0029, "unit": "µM"}, {"measurement": "IC50", "setting": "[2]", "result": 0.0213, "unit": "µM"}]}
{"smiles": "C=C(C)[C@@]12OC34CCC/C=C\\CCCC[C@H](CCC)[C@H]5[C@H](C)C(=O)[C@@]6(O)[C@H](O)[C@@]7(CO)O[C@H]7[C@@H]([C@H]1O3)[C@](O4)([C@H](C)[C@H]2OC(C)=O)[C@H]56", "values": [{"measurement": "EC50", "setting": "[1]", "result": 0.0084, "unit": "µM"}, {"measurement": "IC50", "setting": "[2]", "result": "> 0.032", "unit": "µM"}]}
{"smiles": "C=C(C)[C@]12C[C@@H](COC(=O)c3ccccc3)[C@@]34OC5(O[C@@H]1[C@@H]3[C@@H]1O[C@]1(CO)[C@@H](O)[C@@]1(O)[C@H]4[C@H]([C@H](C)[C@@H]1OC(=O)c1ccccc1)[C@H](C)CCCCCC[C@H]5O)O2", "values": [{"measurement": "IC50", "setting": "[2]", "result": "> 0.032", "unit": "µM"}]}
{"smiles": "C=C(C)[C@@]12OC34CCC/C=C\\CCCC[C@H](CCC)[C@@H]5[C@@H]6[C@]7(O[C@]5(C)OC7=O)[C@H](O)[C@@]5(CO)O[C@H]5[C@@H]([C@H]1O3)[C@]6(O4)[C@H](COC(=O)C(C)C)[C@H]2OC(C)=O", "values": [{"measurement": "EC50", "setting": "[1]", "result": 0.0293, "unit": "µM"}, {"measurement": "IC50", "setting": "[2]", "result": "> 0.032", "unit": "µM"}]}
